Source: PubChem BioAssay
PTK2B oligo ant – antagonists of human Pyk2 oligomerization; 99,000 compounds, 0.83% hits; Q293 cells, Pyk2 FERM NanoBiT luminescence; stronger effect = lower value; AID 1347419; z-score (the deposit names both 25 µM and 10 µM);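 active = Z-score of -3 or lower, scaled per plate to the spread of control and sample wells; inactive = z-score above -3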;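 also: negative z-score means lost luminescence so less FERM oligomerization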
bCat KO growth – beta-catenin-lacking colon tumor cell growth suppression; HCT116 beta-catenin knockout viability, CellTiter-Glo, 60 h; stronger effect = lower value; viability, % at 10 µM; 140,000 compounds, 1.5% hits; AID 818;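 active = viability at or under a set limit, the compound median less 4 SD, cut at about 6% in these data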;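 also: 0% = Hyamine 1622 control at 20 µM and 100% = untreated cell control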
Lung fibro prol – blocks proliferation of human lung fibroblasts; LL 47 human lung fibroblast viability, ATP luminescence; stronger effect = lower value; viability, % at 10 µM; 85,000 compounds, 1.1% hits; AID 719;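 active = viability at or below 50% in the single dose screen; inactive = viability above 50%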;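 also: compound exposure lasted 72 h before the ATP readout; 100% = median luminescence of untreated cell-only wells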
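Benchmarks: Cell-only wells, no compound | Test system: LL 47 human lung fibroblasts, passage 12 or lower | Input: 1,150 cells/well | Measured by: CellTiter-Glo luminescence measuring cellular ATP | Medium: IMEM, 15% FBS supplement | Schedule: Overnight attachment after seeding, then 72 h compound exposure at 37 °C | Doses: Compound addition at 0.1% DMSO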
PTEN del growth – suppresses growth of cells with PTEN deletion; HCT116 PTEN-null viability, CellTiter-Glo, 60 h; stronger effect = lower value; viability, % at 10 µM; 140,000 compounds, 1.2% hits; AID 827;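 active = viability at or below a set limit, 4 SD under the median of all tested compounds, cut at about 3.7% in these data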;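 also: PTEN knockout HCT116 line with beta catenin targeted HCT116 as companion control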
H69AR growth 86K – growth inhibitors of human H69AR lung tumor cells; 85,000 compounds, 6% hits; H69AR lung tumor viability, ATP luminescence, 72 h; stronger effect = lower value; viability, % at 10 µM;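 active = viability at or below 40%; inactive = viability above 40%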;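 also: multidrug resistant small cell line overexpressing MRP-1 efflux transporter; 100% = mean luminescence of untreated control wells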
HUVEC inhibit – inhibitors of human endothelial cell proliferation | HUVEC proliferation, CellTiter-Glo luminescence, 72 h; stronger effect = lower value | 86,000 compounds, 1.1% hits | viability, % at 10 µM (by protocol);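 active = viability at or below 30%; inactive = viability above 30%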;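 also: 100% = median luminescence of DMSO-only cell control wells on each plate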
The depositor's hits bear a star; x = not tested or not shown. The entries come from a sample that favours hits as a whole.

SMILES	PTK2B oligo ant	bCat KO growth	Lung fibro prol	PTEN del growth	H69AR growth 86K	HUVEC inhibit
CC(=O)Nc1ccc(S(=O)(=O)N(C)CCOCc2ccccc2)cc1	1	81.4	x	79.1	x	x
COc1ccc(OC)c(/C(O)=C/C(=O)C(=O)Nc2cc(C)cc(C)c2)c1	-0.43	82.0	92.3	86.5	17.2*	113.2
CS(=O)(=O)N1CCN(c2ccc(Cl)cc2[N+](=O)[O-])CC1	x	97.9	x	94.0	x	x
COC(=O)/C(=C/Nc1cccc2ccccc12)[N+](=O)[O-]	-2.89	90.2	91.7	86.5	26.9*	74.4
Cc1nc(NC(=O)c2ccccc2)sc1-c1csc(Nc2ccc(Cl)cc2)n1	x	81.4	x	68.5	x	x
Cc1nc(Nc2ccc(F)cc2)[nH]c(=O)c1CCC(C)C	-0.08	62.2	x	48.5	6.7*	75.0
O=C(/C=C/c1ccco1)NC(=S)NNC(=O)c1ccco1	-0.03	59.9	92.3	62.1	61.5	28.0*
COc1ccc(NCc2ccc([N+](=O)[O-])s2)cc1	x	61.9	x	68.0	x	x
CCOC(=O)C1CCCN(C(=O)CNS(=O)(=O)c2ccc(Br)s2)C1 (stereo not given)	0.24	87.4	97.4	82.7	91.8	98.2
Cc1ccc(S(=O)(=O)N2CCOCC2)cc1NC(=O)c1cc2c(s1)CCC2	-0.29	94.7	x	95.0	x	x
O=C1NC(=S)N(C(=O)c2ccc(F)cc2)/C1=C/c1ccccc1	x	12.2	x	1.7*	x	x
COc1cc2cc(CN(C(=O)NC3CCCCC3)C3CCCC3)c(=O)[nH]c2cc1OC	0.88	83.1	94.2	82.0	76.9	89.2
CCn1c(SCC(=O)c2ccc(O)c(O)c2)nnc1-c1ccccc1OC	2.06	67.0	79.5	95.7	36.1*	75.9
COc1ccc2nc(Sc3c([N+](=O)[O-])nc(C)n3Cc3ccccc3)[nH]c2c1	x	4.6*	x	1.7*	x	x
Cc1ccc2nc(NC3=NCN(Cc4ccc5c(c4)OCO5)CN3)nc(C)c2c1	x	x	41.9*	x	27.9*	65.4
CCCC/C(O)=C1\C(=O)CC(C)(C)CC1=Nc1ccccc1OC	-0.9	81.5	92.9	80.9	32.9*	107.3
CCOC(=O)COc1ccc(S(=O)(=O)Nc2ccc(C)cc2)cc1	-0.66	97.3	15.8*	92.5	93.8	10.8*
COC(=O)CNC(=O)C(C)NC(=O)CNC(=O)OCc1ccccc1 (stereo not given)	0.1	84.6	86.5	95.3	99.3	88.9
COc1ccc(NC(=O)Cn2cccc2)cc1Cl	0.62	93.9	x	94.5	x	x
COc1ccc(CCN2C(=S)NC3CC2(C)Oc2ccc([N+](=O)[O-])cc23)cc1OC (stereo not given)	0.06	70.1	87.5	59.8	54.5	91.7
CC(C)(C)NC(=O)CCN(/N=C/c1ccc([N+](=O)[O-])o1)C1=NS(=O)(=O)c2ccccc21	x	60.3	x	59.7	x	x
COc1cccc(-n2cnc3sc(C)c(C)c3c2=O)c1	-0.09	89.9	x	96.8	x	x
COc1ccccc1CN(Cc1nc2ccccc2c(=O)[nH]1)S(=O)(=O)c1ccc2ccccc2c1	-3.02*	38.1	84.9	24.9	43.9	74.5
CC(=O)Nc1ccc(NC(=O)CN(C)CCC#N)cc1	-0.16	101.5	99.8	110.8	89.6	98.0
O=C(CSc1nnnn1-c1cccc2c1CCCC2)N1CCCCC1	0.2	92.8	96.2	80.7	39.9*	86.7
SMILES	PTK2B oligo ant	bCat KO growth	Lung fibro prol	PTEN del growth	H69AR growth 86K	HUVEC inhibit
CCCc1nc(SCC(=O)N2CCCc3ccccc32)c2c(=O)n(C)c(=O)n(C)c2n1	x	44.5	x	36.5	x	x
O=C(CS(=O)(=O)c1ccccc1)Nc1ccc(Br)cn1	1.23	91.2	x	101.7	x	x
CC1(C)Cc2c(sc3c2c(=N)n(Cc2ccco2)c(=O)n3CC(=O)Nc2ccc(Cl)cc2)CO1	-0.12	x	21.8*	x	88.4	77.9
COc1ccccc1N1C(=O)N(C(C)=O)C2C1Nc1ccccc1N2C (stereo not given)	0.1	83.2	90.1	93.4	30.5*	25.5*
COc1cccc(Oc2cncnc2-c2ccc(OC)cc2O)c1	-1.79	89.2	92.9	86.2	73.1	89.7
CCC(=O)N1N=C(c2c(-c3ccccc3)c3cc(Cl)ccc3[nH]c2=O)CC1c1ccco1 (stereo not given)	x	58.1	x	45.5	x	x
Cn1nc(-c2ccc(Cl)cc2)c2cc(C(=O)NCCCN3CCOCC3)sc21	x	14.6	39.5*	27.1	42.7	2.9*
O=C(NC1CCCCC1)N1CCC(c2nc(-c3ccc(S(=O)(=O)N4CCCC4)cc3)no2)CC1	-0.73	62.4	82.8	50.3	30.1*	73.1
CCOC(=O)c1[nH]c2ccccc2c1CCCN1C(=O)c2ccccc2C1=O	-3.03*	83.6	104.0	62.2	84.7	93.6
CCOc1ccc(S(=O)(=O)NC(C)(C)C)cc1-c1nc2c(C(C)(C)C)nn(C)c2c(=O)[nH]1	-0.78	19.9	87.5	15.0	67.6	59.2
CCCNC(=O)CS(=O)(=O)Cc1nc(-c2cccc(OC)c2)oc1C	x	101.1	100.4	92.6	95.3	98.1
CN1CCN(Cc2ccc(OCc3ccccc3)cc2)CC1	0.93	89.2	x	95.5	89.5	98.1
COc1cc(C(=O)N/N=C(\c2ccccc2)c2ccccn2)cc(OC)c1OC	x	4.8*	x	3.8*	x	x
CCc1ccc(C2CC(c3cccc(OC)c3)n3nc(N)nc3N2)cc1 (stereo not given)	x	x	97.8	x	88.1	104.3
Cc1cccc(N2CN(Cc3ccco3)CNC2=S)c1	x	88.5	x	94.6	x	x
O=S(=O)(CCN1CCN(C(c2ccccc2)c2ccccc2)CC1)C(F)(F)F	0.1	8.8	73.0	25.2	4.4*	79.0
COc1ccccc1-c1cc(C(=O)Nc2cc(C)nn2-c2ccccc2)no1	0.18	36.0	67.6	25.8	27.1*	65.9
CC1(C)C2CC=C(/C=N/NC(=O)c3ccc(O)cc3)C1C2 (stereo not given)	x	94.8	x	91.3	x	x
Oc1ccc(CNc2ccc(F)cc2)c2cccnc12	0.58	11.9	85.2	10.0	55.3	77.4
CCOC(=O)CS(=O)(=O)c1ccccc1	-0.34	106.4	93.8	113.6	103.3	100.6
CCOC(=O)CC(=O)CSc1nc2ccc(C)cc2cc1C#N	-0.42	30.8	96.2	24.8	3.2*	100.1
CNC(=O)COC(=O)/C=C/c1c(C)nn(-c2ccccc2)c1C	x	76.9	x	90.8	x	x
COc1cccc(C(=O)N(Cc2ccc3c(c2)OCO3)Cc2nc3ccccc3c(=O)[nH]2)c1	-3.44*	98.9	105.7	81.1	78.8	96.9
CCOC(=O)N1CCN(S(=O)(=O)c2ccc(C(=O)Nc3nc4ccc(F)cc4s3)cc2)CC1	1.71	37.6	28.6*	69.1	22.6*	47.2
CCN(C(=O)CN1CCN(c2ccc(O)cc2)CC1)c1c(N)n(Cc2ccccc2)c(=O)[nH]c1=O	0.01	74.7	101.8	77.4	97.9	63.5
